Data set [1] concerns the target T1, CYP3A4 (Homo sapiens, UniProt P08684). The data set is described as follows: Inhibition of CYP3A4 in human liver microsomes assessed as testosterone conversion to 6-hydroxy testosterone at 2.5 uM preincubated for 10 mins followed by NADPH addition measured after 15 mins by LC-MS/MS analysis relative to control. It is filed as ADME. The following applies: probe testosterone.

The subject of data set [2] is Candida albicans. Description: Antifungal activity against fluconazole-resistant Candida albicans 103 after 24 hrs by serial dilution method in presence of fluconazole. It is filed as functional. Put shortly:
(§1)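 Tested in combination with fluconazole against each fluconazole-resistant C. albicans strain. Interaction was scored by fractional inhibitory concentration index (FICI): synergy at FICI ≤ 0.5, indifference at 0.5 < FICI ≤ 4, antagonism at FICI > 4.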

Data set [3] concerns Candida albicans. The data set is described as follows: Inhibition of biofilm formation of fluconazole-sensitive Candida albicans SC5314 at 4 ug/ml after 48 hrs by XTT assay relative to control. It is filed as functional. The following applies: SC5314, 48 h. Put shortly: (§2)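 Biofilm formation by C. albicans SC5314 was tested with compound at 2–64 μg/mL. Untreated and fluconazole 64 μg/mL controls were included. Biofilm was quantified by XTT reduction and expressed as % of untreated control. Mean ± SD of three independent experiments; ANOVA and Student t test, p<0.05.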
In general terms: Tetrazolium dyes change colour on reduction, which living cells bring about.

For data set [4], the system named is Candida albicans. The data set is described as follows: Antifungal activity against fluconazole-sensitive Candida albicans SC5314 assessed as change in lanosterol composition at 8 ug/ml after 24 hrs by GC-MS analysis (reference value: 1.5%). It is filed as functional. Put shortly: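 C. albicans SC5314 exposed to 8 μg/mL for 24 h, sterols analysed by GC-MS with cholesterol internal standard; each sterol expressed as % of total sterol fraction versus no-drug control; average of three independent experiments.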

In data set [5] the target is Cytochrome P450 2C19 (Homo sapiens, UniProt P33261). Description: Inhibition of CYP2C19 in human liver microsomes assessed as S-mephenytoin conversion to 4'-hydroxy mephenytoin preincubated for 10 mins followed by NADPH addition measured after 15 mins by LC-MS/MS analysis. It is filed as ADME. On the technique in general: Liver microsomes are vesicles of endoplasmic reticulum, rich in cytochrome P450 enzymes.
Sequence of Cytochrome P450 2C19 (P33261 whole entry): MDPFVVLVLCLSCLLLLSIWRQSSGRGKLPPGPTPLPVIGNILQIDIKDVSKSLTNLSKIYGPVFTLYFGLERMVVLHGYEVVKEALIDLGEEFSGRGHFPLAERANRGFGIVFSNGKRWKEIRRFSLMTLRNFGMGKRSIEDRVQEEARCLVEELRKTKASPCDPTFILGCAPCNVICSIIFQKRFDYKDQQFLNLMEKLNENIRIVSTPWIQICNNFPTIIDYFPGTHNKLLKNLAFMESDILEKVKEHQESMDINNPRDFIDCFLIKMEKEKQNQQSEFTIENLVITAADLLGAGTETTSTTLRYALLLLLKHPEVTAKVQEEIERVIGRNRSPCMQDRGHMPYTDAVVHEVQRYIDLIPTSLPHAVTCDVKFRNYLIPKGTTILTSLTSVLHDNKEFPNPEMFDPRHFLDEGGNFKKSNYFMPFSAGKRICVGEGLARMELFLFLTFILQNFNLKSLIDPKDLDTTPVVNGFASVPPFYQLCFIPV

Data set [6] relates to Trichophyton rubrum. Description: Antifungal activity against Trichophyton rubrum Cmccftla after 7 days by serial dilution method. It is filed as functional. The note with it: 168 h.
The subject of data set [7] is Candida parapsilosis. Description: Antifungal activity against Candida parapsilosis ATCC 22019 after 24 hrs by serial dilution method. It is filed as functional. The following applies: Lodderomyces parapsilosis, ATCC 22019, 24 h.
The test system of data set [8] is Candida albicans. Description: Fungicidal activity against fluconazole-resistant Candida albicans 103 assessed as growth inhibition at 4 to 32 ug/ml after 12 to 48 hrs. It is filed as functional, organism-based. Put shortly: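 Time-kill: C. albicans (SC5314 or 103) inoculated at 10^5 CFU/mL, untreated or with drug (2–32 μg/mL; fluconazole 32 μg/mL reference); CFU/mL counted after 0, 12, 24 and 48 h.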

Data set [9] deals with Candida albicans. The data set is described as follows: Antifungal activity against fluconazole-sensitive Candida albicans SC5314 assessed as necrosis at 8 ug/ml after 8 hrs by TEM analysis. It is filed as functional, organism-based. Put shortly:
(§3)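 Transmission electron microscopy of C. albicans SC5314 cells exposed to 8 μg/mL for 8 h. Untreated cells and cells given fluconazole 8 μg/mL for 8 h served as controls. Cell wall layers, cytoplasmic density and vacuole shape were compared by eye.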

The test system of data set [10] is Candida albicans. Description: Inhibition of hyphal growth of fluconazole-sensitive Candida albicans SC5314 assessed as appearance of pseudohyphal form at 2 ug/ml after 16 hrs by light microscopic analysis. It is filed as functional, organism-based. Put shortly:
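C. albicans SC5314 was grown in RPMI 1640 at 37 °C for 16 h, without compound or with 2–8 μg/mL. A fluconazole 8 μg/mL control was included. Cell morphology (hyphae, pseudohyphae, budding yeast) was then scored by microscopy.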

The target of data set [11] is T1, CYP3A4. The data set is described as follows: Inhibition of CYP3A4 in human liver microsomes assessed as midazolam conversion to 1'-hydroxy midazolam at 25 uM preincubated for 10 mins followed by NADPH addition measured after 15 mins by LC-MS/MS analysis relative to control. The note with it: probe midazolam. It is filed as ADME.
The target in data set [12] is T2, CYP2C19 (Homo sapiens, UniProt P33261). Description: Inhibition of CYP2C19 in human liver microsomes assessed as S-mephenytoin conversion to 4'-hydroxy mephenytoin at 0.25 uM preincubated for 10 mins followed by NADPH addition measured after 15 mins by LC-MS/MS analysis relative to control. It is filed as ADME. The note with it: probe S-mephenytoin.
T2 sequence (P33261 whole entry): as above
The target of data set [13] is T3, CYP2C9 (Homo sapiens, UniProt P11712). The data set is described as follows: Inhibition of CYP2C9 in human liver microsomes assessed as tolbutamide conversion to 4-hydroxy tolbutamide at 25 uM preincubated for 10 mins followed by NADPH addition measured after 15 mins by LC-MS/MS analysis relative to control. It is filed as ADME. The note with it: probe tolbutamide.
T3 sequence (P11712 whole entry): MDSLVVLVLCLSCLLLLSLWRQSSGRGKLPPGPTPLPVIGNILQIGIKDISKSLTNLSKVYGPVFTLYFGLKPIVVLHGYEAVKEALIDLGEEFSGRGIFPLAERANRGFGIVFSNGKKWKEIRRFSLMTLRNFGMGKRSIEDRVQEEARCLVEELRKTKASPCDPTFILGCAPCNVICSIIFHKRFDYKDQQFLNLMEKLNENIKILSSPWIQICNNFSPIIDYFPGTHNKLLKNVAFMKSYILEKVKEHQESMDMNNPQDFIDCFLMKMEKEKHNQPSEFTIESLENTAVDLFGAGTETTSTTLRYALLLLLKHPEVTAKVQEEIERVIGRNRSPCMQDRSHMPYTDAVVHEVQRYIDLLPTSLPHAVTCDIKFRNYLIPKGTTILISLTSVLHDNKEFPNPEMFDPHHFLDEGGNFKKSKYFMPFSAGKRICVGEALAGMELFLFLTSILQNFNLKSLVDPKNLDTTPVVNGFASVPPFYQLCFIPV

The subject of data set [14] is Candida albicans. Description: Inhibition of biofilm formation of fluconazole-sensitive Candida albicans SC5314 after 48 hrs by XTT assay. It is filed as functional, organism-based. Put shortly:
as §2

Data set [15] deals with Candida albicans. Description: Antifungal activity against fluconazole-resistant Candida albicans 805 after 24 hrs by serial dilution method. It is filed as functional. The note with it: Candida albicans, 805, 24 h.
In data set [16] the target is T2, CYP2C19. The data set is described as follows: Inhibition of CYP2C19 in human liver microsomes assessed as S-mephenytoin conversion to 4'-hydroxy mephenytoin at 2.5 uM preincubated for 10 mins followed by NADPH addition measured after 15 mins by LC-MS/MS analysis relative to control. It is filed as ADME. The following applies: probe S-mephenytoin.
Data set [17] addresses T2, CYP2C19. Description: Inhibition of CYP2C19 in human liver microsomes assessed as S-mephenytoin conversion to 4'-hydroxy mephenytoin at 25 uM preincubated for 10 mins followed by NADPH addition measured after 15 mins by LC-MS/MS analysis relative to control. It is filed as ADME. The following applies: probe S-mephenytoin.
For data set [18], the system named is Candida albicans. Description: Antifungal activity against fluconazole-resistant Candida albicans 805 after 24 hrs by serial dilution method in presence of fluconazole. It is filed as functional. Put shortly:
as §1

Data set [19] relates to Candida albicans. Description: Antifungal activity against fluconazole-sensitive Candida albicans SC5314 assessed as reduction in cytoplasmic density at 8 ug/ml after 8 hrs by TEM analysis. It is filed as functional, organism-based. Put shortly: as §3
Data set [20] relates to Pichia kudriavzevii. The data set is described as follows: Antifungal activity against Candida krusei 0710397 after 7 days by serial dilution method. It is filed as functional. The following applies: Pichia kudriavzevii, 0710397, 168 h.
The target of data set [21] is T3, CYP2C9. The data set is described as follows: Inhibition of CYP2C9 in human liver microsomes assessed as tolbutamide conversion to 4-hydroxy tolbutamide at 2.5 uM preincubated for 10 mins followed by NADPH addition measured after 15 mins by LC-MS/MS analysis relative to control. It is filed as ADME. The following applies: probe tolbutamide.

≈ marks a conversion by molar mass, not a printed value. Calls of active or inactive are those of the source. No cut-off for these calls is given here. Where only a bound is given, the exact number is not on record here.

Data on one molecule can be found in ChEMBL document CHEMBL3286225, “Novel carboline derivatives as potent antifungal lead compounds: design, synthesis, and biological evaluation” (ACS Med Chem Lett, 2014).

T1 sequence (P08684 whole entry): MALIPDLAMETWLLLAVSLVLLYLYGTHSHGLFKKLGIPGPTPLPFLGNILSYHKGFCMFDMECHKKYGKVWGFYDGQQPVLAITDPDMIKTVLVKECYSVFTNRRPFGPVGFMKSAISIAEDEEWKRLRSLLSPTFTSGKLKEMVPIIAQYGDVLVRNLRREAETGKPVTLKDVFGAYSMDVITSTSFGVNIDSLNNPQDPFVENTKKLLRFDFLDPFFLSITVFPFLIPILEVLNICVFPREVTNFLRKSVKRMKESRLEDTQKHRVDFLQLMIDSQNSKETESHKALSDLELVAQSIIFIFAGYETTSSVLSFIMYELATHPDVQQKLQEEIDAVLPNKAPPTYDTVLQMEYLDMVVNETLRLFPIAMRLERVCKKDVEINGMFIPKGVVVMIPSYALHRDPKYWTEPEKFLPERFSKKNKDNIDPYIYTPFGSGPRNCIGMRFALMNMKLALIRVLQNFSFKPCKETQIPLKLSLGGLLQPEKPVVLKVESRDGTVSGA

A word on the inhibition: it is the relative decrease from the control value, in per cent. The IC50 is the concentration needed to halve the response being measured. For orientation: MIC80 means the lowest concentration that inhibits either 80% of growth or 80% of the strains tested, depending on the study. Lower therefore signals higher susceptibility. For `Fc1ccc2c(c1)c1c(n2CCCOc2ccc(Cl)cc2)CCNC1`, the results for the inhibition at 0.25 h, 2.5 µM in [1], in data set [16] and in data set [21] were -10%, 5% and 8%, respectively. Also, the “fractional inhibitory concentration index (FICI)” value in data set [2] and in data set [18] was 0.252 throughout. Further, in [3], the inhibition at 4 µg/mL is over 50%. The Activity in [4] is 12.2%. Moreover, the IC50 in data set [5] is over 25 µM. In addition, the MIC80 was 2 µg/mL (≈ 5.57 µM) in data set [6], 4 µg/mL (≈ 11.1 µM) in data set [7], 4 µg/mL (≈ 11.1 µM) in data set [15] and 4 µg/mL (≈ 11.1 µM) in data set [20]. The “growth inhibition (GI)” value in data set [8] and in data set [10] was “Active” each time. Also, the result in [9] and in [19] was Active. Further, the inhibition at 0.25 h, 25 µM stood at 50% in [11], 36% in data set [13] and 33% in data set [17]. The inhibition at 0.25 h, 0.25 µM in [12] came to 4%. The inhibition result in [14] is “Dose-dependent effect”.
